Assays:
hOTR (oxytocin receptor) = molecular target: T1, hOTR (oxytocin receptor) (Homo sapiens, UniProt P30559); format: cell-based; conditions: calcium flux, normalized to control responses
T1 sequence (P30559 1-389): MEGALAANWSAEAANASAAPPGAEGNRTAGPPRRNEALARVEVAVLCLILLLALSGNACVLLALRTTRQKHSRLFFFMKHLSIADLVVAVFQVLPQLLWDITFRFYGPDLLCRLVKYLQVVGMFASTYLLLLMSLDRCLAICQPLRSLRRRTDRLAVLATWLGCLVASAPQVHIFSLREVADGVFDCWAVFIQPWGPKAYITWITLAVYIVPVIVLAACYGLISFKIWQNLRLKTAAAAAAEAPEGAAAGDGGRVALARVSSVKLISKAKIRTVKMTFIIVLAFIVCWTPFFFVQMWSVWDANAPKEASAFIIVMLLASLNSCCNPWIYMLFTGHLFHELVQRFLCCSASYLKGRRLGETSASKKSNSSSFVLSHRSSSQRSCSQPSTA

V1a receptor = V1a receptor (Homo sapiens, UniProt P37288); test: V1a receptor functional agonist assay; format: cell-based
V1a receptor, sequence (P37288 whole entry): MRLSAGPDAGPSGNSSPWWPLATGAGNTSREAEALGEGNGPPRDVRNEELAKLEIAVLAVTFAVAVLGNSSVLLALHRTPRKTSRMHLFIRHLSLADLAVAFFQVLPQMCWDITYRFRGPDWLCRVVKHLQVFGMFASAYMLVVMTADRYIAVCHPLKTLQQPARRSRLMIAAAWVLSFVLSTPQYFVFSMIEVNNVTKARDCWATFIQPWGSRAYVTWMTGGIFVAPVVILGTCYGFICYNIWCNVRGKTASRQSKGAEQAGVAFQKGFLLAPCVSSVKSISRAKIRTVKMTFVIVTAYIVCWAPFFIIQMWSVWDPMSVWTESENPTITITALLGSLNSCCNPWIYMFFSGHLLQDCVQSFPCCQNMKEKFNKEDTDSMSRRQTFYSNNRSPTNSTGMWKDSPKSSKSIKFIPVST

[1] = intravenous pharmacokinetics in rats; format: in vivo; conditions: male, Wistar Hannover, rat, plasma, 0.1 mg/kg
Outline: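 Jugular vein-cannulated male Wistar Hannover rats (250–300 g; n = 3) got a single i.v. bolus at 1 ml/kg. The native peptide was in 10% propylene glycol/90% 20 mM sodium phosphate, pH 7.4; the analog in 10% SEDDs/90% 20 mM phosphate, pH 5. Serial cannula blood was drawn predose and at 0.033–24 hours. Plasma standard curve ran 0.1–250 ng/ml with 1/x2 linear regression.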

[2] = subcutaneous nondepot pharmacokinetics in mice; format: in vivo, mouse
Outline: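 Male C57BL/6J mice (n = 3 per dose) got a single nondepot s.c. injection.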

[3] = subcutaneous depot pharmacokinetics in mice; format: in vivo, mouse
Outline: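 Male C57BL/6J mice (n = 2) got a single s.c. injection (100 µl) in a lipid-based gel depot designed for sustained release over at least 48 hours. Retro-orbital blood was drawn at 0.5, 1, 2, 4, 6 and 24 hours. Plasma standard curves were 0.5–1000 ng/ml (analog) and 0.5–500 ng/ml (native peptide), 1/x2 regression. Free concentrations were derived with fu,p.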

[4] = mice, s.c. 1 mg/kg, nondepot formulation
[5] = male, C57BL/6J, mouse, plasma, sc, 20 mg/kg

In the case of `CC[C@H](C)[C@@H]1NC(=O)[C@H](Cc2ccc(O)cc2)NC(=O)[C@@H](N)CSSC[C@@H](C(=O)N2CCC[C@H]2C(=O)N[C@@H](CC(C)C)C(=O)NCC(N)=O)NC(=O)[C@H](CC(N)=O)NC(=O)[C@H](CCC(N)=O)NC1=O` [OT, Oxytocin], the OTR % agonist (hOTR (oxytocin receptor)) is reported as 100 (n = 70) %, the V1a % agonist (V1a receptor) is reported as 94 (n = 70) % and the clearance [1] is reported as 17.1 mL/min/kg. For the same molecule, the half-life [1] was 7.2 min, the Cmax ([2]; male, C57BL/6J, mouse, plasma, sc, 1 mg/kg) was 216 nM and the “free Cmax” value [2, 4] was 191 nM. For the same molecule, the “time of Cmax postdose” value [2, 4] was 0.25 h, the Cmax [3, 5] was 65.4 nM and the half-life [3, 5] was 7.3 h. The “free Cmax” value ([3]; mice, s.c. 20 mg/kg, depot formulation) was 58.2 nM.
